Active and inactive are the calls of the source. Unless noted, no stated cut-off is given here; in the data, active means inhibition above about 30%; inactive means the rest.
Columns and labels:
[1] = reducers of endogenous Her2 protein level, primary screen, SKBR3 breast tumor cells, AlphaScreen, ATP viability (AID 461;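 active means Her2 level under about 52% in both replicate screens, with viability over 70% of control, limit read from the data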;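 on Her2 level: lower value means less Her2 protein in the cells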;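 on viability: percent of carrier control wells set as 100% viability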); conditions: 18-24 h, measured here: SKBR3 viability, ATP luminescence, at 10 µM
[2] = target: Receptor tyrosine-protein kinase erbB-2 (Homo sapiens) (UniProt P04626); assay: as above; conditions: 18-24 h, at 10 µM, stronger effect = lower value
Sequence of Receptor tyrosine-protein kinase erbB-2 (Homo sapiens) (P04626 whole entry, looked up): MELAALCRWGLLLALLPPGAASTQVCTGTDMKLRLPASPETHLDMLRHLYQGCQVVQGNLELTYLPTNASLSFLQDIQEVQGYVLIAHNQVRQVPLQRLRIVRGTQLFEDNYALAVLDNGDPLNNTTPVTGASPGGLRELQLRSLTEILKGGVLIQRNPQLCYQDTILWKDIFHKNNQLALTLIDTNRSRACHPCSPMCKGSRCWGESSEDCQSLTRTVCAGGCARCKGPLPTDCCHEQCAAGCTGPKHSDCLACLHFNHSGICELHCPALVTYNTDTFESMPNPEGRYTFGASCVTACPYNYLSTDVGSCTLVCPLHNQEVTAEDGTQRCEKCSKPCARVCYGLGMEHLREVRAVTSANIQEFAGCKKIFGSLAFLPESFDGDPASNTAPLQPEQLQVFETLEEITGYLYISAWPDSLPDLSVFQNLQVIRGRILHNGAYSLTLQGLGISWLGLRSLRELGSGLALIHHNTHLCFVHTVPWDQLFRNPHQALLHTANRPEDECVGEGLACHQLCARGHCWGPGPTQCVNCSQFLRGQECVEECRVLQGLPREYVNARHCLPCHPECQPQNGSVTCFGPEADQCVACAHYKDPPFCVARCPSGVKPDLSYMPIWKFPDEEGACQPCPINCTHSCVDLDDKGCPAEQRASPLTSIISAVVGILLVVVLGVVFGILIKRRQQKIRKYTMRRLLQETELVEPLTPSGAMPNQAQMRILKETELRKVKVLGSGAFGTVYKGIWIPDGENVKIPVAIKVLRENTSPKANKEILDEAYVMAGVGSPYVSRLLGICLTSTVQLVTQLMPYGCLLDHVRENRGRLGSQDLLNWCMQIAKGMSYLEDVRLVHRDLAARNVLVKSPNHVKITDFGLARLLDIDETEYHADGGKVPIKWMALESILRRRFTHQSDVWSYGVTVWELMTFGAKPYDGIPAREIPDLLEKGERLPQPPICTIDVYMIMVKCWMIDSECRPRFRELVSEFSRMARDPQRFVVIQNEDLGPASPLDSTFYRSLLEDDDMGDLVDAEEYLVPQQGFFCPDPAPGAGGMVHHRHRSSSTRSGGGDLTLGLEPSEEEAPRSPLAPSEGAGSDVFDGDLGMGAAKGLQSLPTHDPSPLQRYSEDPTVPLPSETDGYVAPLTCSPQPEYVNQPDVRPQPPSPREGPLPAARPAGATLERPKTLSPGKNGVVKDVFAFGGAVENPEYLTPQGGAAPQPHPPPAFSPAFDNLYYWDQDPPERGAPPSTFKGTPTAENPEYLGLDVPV

[3] = SK-BR-3 cell growth inhibitors, pilot screen, 24 h, human (AID 572;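 active means viability at or below 10% of carrier control in both of two separate runs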;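 further: compound exposure lasted between 18 and 24 h rather than exactly 24 h; 100% = carrier-treated control wells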); conditions: SK-BR-3 viability, CellTiter-Glo luminescence, at 10 µM, stronger effect = lower value
[4] = HUVEC growth inhibition – cell-based, human, primary screen (AID 575;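 active means viability at or below 30% in both replicate assays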;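 further: 100% = median of untreated cell wells with 0.1% DMSO on each plate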); conditions: HUVEC proliferation, CellTiter-Glo luminescence, 72 h; at 10 µM; stronger effect = lower value
Method in brief: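 Test system: primary human umbilical vein endothelial cells. Quantity: 1250 cells/well. Compound: single 10 µM dose, 0.1% DMSO, from 5x medium stock. Timing: 72 h treatment at 37 °C. Detection: ATP-based CellTiter-Glo luminescent read. Benchmarks: vehicle and MePR control wells. Format: 384-well plates coated with collagen.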

[5] = reversal of MRP1-mediated doxorubicin resistance, pilot screen, H69AR cells, doxorubicin co-treatment (AID 601;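 active means viability loss from added drug above about 55%, and viability with drug at most 40%, in both replicates, limit read from the data, passing the limit was not always enough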); conditions: CellTiter-Glo, 72 h, at 10 µM; for differential viability (reversal): stronger effect = higher value
[6] = 384-well plate pilot, post-Golgi transport modulator project, inhibition of yeast transport mutant growth (AID 636; in the data active means inhibition above about 31%); conditions: absorbance 615 nm, about 18 h, stronger effect = higher value
[7] = growth suppression of yeast trafficking mutant, preliminary HTS, modulators of trafficking downstream of Golgi apparatus project, 1536-format plate, OD 615 nm (AID 637); conditions: yeast transport mutant growth, absorbance 615 nm, 18 h; stronger effect = higher value
[8] = growth inhibitors of H69AR lung tumor, primary screen, human, duplicate replicates (AID 580;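 active means viability at or under a set limit in both replicates, limit being median viability minus 3 SD, cut at about 48% in these data, passing the limit was not always enough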;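 further: 100% = mean luminescence of untreated wells and 0% = no signal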); conditions: H69AR lung tumor cells viability, ATP luminescence, 72 h; at 10 µM; stronger effect = lower value
[9] = H69AR cells + 2 uM doxorubicin, measured here: viability with 2 uM doxorubicin, stronger effect = lower value
[10] = H69AR cells, compound alone cytotoxicity

SMILES	viability [1] [%]	Her2 level [2]	viability [3]	viability [4]	differential viability (reversal) ([5]; H69AR cells + 2 uM doxorubicin)	viability [5, 9] [%]	viability [5, 10] [%]	inhibition [6]	inhibition [7]	viability [8]
Cc1ccc(C)c(-c2nc3ccc(N)cc3[nH]2)c1	122	101% (inactive)	122% (inactive)	68.3% (inactive)	-15.6% (inactive)	68.3	52.8	-6.35% (inactive)	5.67% (inactive)	
COc1cc2nc(SCC(=O)NC3CC3)n(CCC3=CCCCC3)c(=O)c2cc1OC	102	107% (inactive)	102% (inactive)		9.46% (inactive)	65.1	74.5	-2.11% (inactive)	-4.33% (inactive)	74.5% (inactive)
COc1cccc(-c2nnc3sc(C4CCCCC4)nn23)c1	83	53.5% (active)	83% (inactive)		29.9% (inactive)	33.5	63.4	-1.58% (inactive)	11% (inactive)	63.4% (inactive)
CC1CCc2nc(NC(=O)CN3CCN(Cc4ccc5c(c4)OCO5)CC3)sc2C1 (configuration not stated)	90.5	77.5% (inactive)	90.5% (inactive)		14.3% (inactive)	73.5	87.8	-0.66% (inactive)	2.1% (inactive)	87.8% (inactive)
O=C(c1cc(-c2ccco2)nn1-c1cccc(Cl)c1)N1CCCCC1	111	84.5% (inactive)	111% (inactive)	95% (inactive)	-25.9% (inactive)	79.2	53.3	-2.24% (inactive)	-1.94% (inactive)	
CCOC(=O)c1cnc(-n2nc(C)cc2C)nc1Nc1ccc(N(C)C)cc1	102	75.5% (inactive)	102% (inactive)		11.6% (inactive)	26.3	37.9	-6.05% (inactive)	-1.13% (inactive)	37.9% (active)
Cc1[nH]nc(N=CC2=C(O)CC(C)(C)CC2=O)c1-c1ccc(Cl)cc1	94.5	94.5% (inactive)	94.5% (inactive)	79.4% (inactive)	1.14% (inactive)	38.9	40.1	6.8% (inactive)	6.83% (inactive)	
O=C(Nc1ccc(S(=O)(=O)N2CCCCCC2)cc1)c1ccco1	94.5	89.5% (inactive)	94.5% (inactive)		2.81% (inactive)	94.3	97.1	-1.17% (inactive)	6.07% (inactive)	97.1% (inactive)
Cc1ccc(C(C)C)c(OCc2nnc(SCC(=O)Nc3ncc(C)s3)n2C)c1	89.5	86% (inactive)	89.5% (inactive)		1.44% (inactive)	39.7	41.1	0% (inactive)	-5.48% (inactive)	41.1% (active)
O=C(CSc1nnc2scc(-c3ccccc3)n12)Nc1nsc(-c2ccccc2)n1	82.5	78% (inactive)	82.5% (inactive)	70.3% (inactive)	-14.1% (inactive)	75.2	61.1	-6.53% (inactive)	0.48% (inactive)	
COc1ccc(/C=N/n2cc(-c3ccc(OC)cc3)nc2N)cc1	85	99% (inactive)	85% (inactive)	82.5% (inactive)	-10.3% (inactive)	63.6	53.3	-1.41% (inactive)	-8% (inactive)	
COc1ccc(-c2noc(CCC(=O)NCCCN3CCC(Cc4ccccc4)CC3)n2)cc1	87.5	77% (inactive)	87.5% (inactive)	33.1% (inactive)	-1.48% (inactive)	64.4	63	1.05% (inactive)	-6% (inactive)	
CCOC(=O)c1sc2nc(SCC(=O)NCc3ccco3)n(Cc3ccccc3)c(=O)c2c1C	90.5	84% (inactive)	90.5% (inactive)	82% (inactive)	13% (inactive)	33	46	-5.68% (inactive)	0.98% (inactive)	
